Laboratory results taken from ChEMBL document CHEMBL1138782, “Toward a novel metal-based chemotherapy against tropical diseases. 7. Synthesis and in vitro antimalarial activity of new gold-chloroquine complexes” (J Med Chem, 2004).

System: Cell line
Experiment: Parasitaemia for Plasmodium falciparum in human erythrocytes after 3 hrs incubation with 100 uM compound
Format: functional
Summary of the method: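 Uninfected RBCs preincubated 3 h at 37 °C with 100 µM compound, washed in RPMI medium, then placed 6 h with RBCs carrying 44–48 h schizonts of synchronized K1 culture (plasmagel and sorbitol synchronization); reinvasion read as resulting parasitemia (%).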

CCN(CC)CCCC(C)Nc1ccnc2cc(Cl)ccc12.O=P(O)(O)O.O=P(O)(O)O (stereo unspecified) [CHLOROQUINE PHOSPHATE]
Parasitemia: 5.67%
